Source: PMC2667967 (Cancer cell, 2008)
Non-standard residues stand in square brackets, D forms with d. No end group written: not given here. *: point of attachment. FITC = O=C1OC2(c3ccc(O)cc3Oc3cc(O)ccc32)c2ccc(NC(=S)*)cc21

Legend:
[1] = target: T1, GST-Bcl-2 (Homo sapiens, UniProt P10415); test: FP competition assay, GST-Bcl-2; type: binding; details: 200 nM GST-Bcl-2, 20 nM FITC-NuBCP-r8, PBS pH 7.6, 25°C, triplicate
[2] = system: CEM leukemia cells; test: Killing of CEM leukemia cells stably expressing Bcl-2; type: cell-based; details: Figure S4
[3] = system: Jurkat cells stably expressing Bcl-2; test: Apoptosis of Jurkat cells stably expressing Bcl-2; type: cell-based; details: Figure S3
Method in brief: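 Jurkat cells stably carrying an empty neo vector or a Bcl-2 expression vector, with Bcl-2 levels checked by immunoblot. Cells were exposed to the test peptide (10 µM) in medium with 5% FBS for 36 h. Apoptosis was scored by DAPI nuclear morphology.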

[4] = system: Bcl-2^−/−MEFs; test: Apoptosis of Bcl-2 knockout MEFs; type: cell-based, mouse; details: STS 0.1 µM or Bad BH3 peptide 10 µM, 36 h, DAPI
Method in brief: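 Wild-type and Bcl-2−/− MEFs, with Bcl-2 status confirmed by immunoblotting, were exposed to staurosporine (0.1 µM) or Bad BH3 peptide (10 µM) for 36 h. Peptide treatments used medium with 10% FBS unless otherwise specified. Apoptosis was scored from nuclear morphology after DAPI staining.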

[5] = target: T1, GST-Bcl-2; test: circular dichroism
[6] = target: GST-Bcl-2/1-90 (UniProt P10415); test: fluorescence polarisation
[7] = target: T1, GST-Bcl-2; test: FP binding to GST-Bcl-2; details: 200 nM protein, 20 nM FITC peptide-r8, PBS pH 7.6, 25°C, triplicate
Method in brief: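 GST-Bcl-2 (200 nM) was incubated briefly with FITC-labelled, r8-fused test peptide (20 nM) in PBS, pH 7.6, at 25°C, in triplicate. GST-Bcl-XL and GST served as comparison proteins. Polarization was read at excitation 485 nm and emission 530 nm once the signal stabilized within 20 min. Kd was calculated from single-site binding curves and reported as mean ± SD.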

[8] = system: GST; test: FP binding to GST; details: 200 nM protein, 20 nM FITC peptide-r8, PBS pH 7.6, 25°C
Method in brief: (§1)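 Fluorescence polarization: 200 nM protein (GST or GST-Bcl-XL) was incubated with FITC-labelled r8 test peptide (20 nM) in PBS, pH 7.6, at 25°C, in triplicate. FP was read once the signal stabilized within 20 min (excitation 485 nm, emission 530 nm). Results are mean ± SD.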

[9] = target: GST-Bcl-XL (Homo sapiens, UniProt Q07817); test: FP binding to GST-Bcl-XL; details: 200 nM protein, 20 nM FITC peptide-r8, PBS pH 7.6, 25°C
Method in brief: as §1

[10] = system: Bax; test: Bax activation in Bcl-2 knockout MEFs; type: cell-based, mouse; details: NuBCP-9 10 µM 16 hr; or GFP-Nur77/478-504 cotransfected with Bcl-2
Method in brief: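 Bcl-2−/− MEFs were run with wild-type MEFs and exposed to the test peptide (10 µM) for 16 hr. Alternatively, Bcl-2−/− MEFs were cotransfected with Bcl-2 (1 µg) plus GFP or GFP-Nur77/478-504 (1 µg). Active Bax was immunostained with 6A7 antibody and read by flow cytometry. Comparisons were treated vs untreated, or GFP-only vs Bcl-2-coexpressing cells from the same transfection.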

[11] = system: mitochondria (RFP-Mito), H460 cells; test: Mitochondrial targeting in H460 cells; type: cell-based; details: FITC-D-NuBCP-9-r8 6 µM, 2 hr, or GFP fusions transfected 12 hr
Method in brief: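 H460 cells on glass coverslips were transfected with RFP-Mito (50 ng) plus GFP fused to Nur77 residues 489–497 or 478–504 (50 ng) for 12 hr. In a second arm, cells were transfected with RFP-Mito for 12 hr and then treated with 6 µM FITC-labelled, r8-fused test peptide for 2 hr. Subcellular fluorophore localization was analysed by confocal microscopy.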

[12] = system: Bcl-B; test: Co-IP with Bcl-B; type: binding; details: HEK293T
Method in brief: (§2)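 HEK293T cells were transfected with GFP-Nur77/478-504 (2 µg), with or without a Myc-tagged Bcl-2 family member plasmid (0.8 µg). Lysates were immunoprecipitated and complexes detected by western blot. Input was 5% of lysate, and one of three experiments is shown.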

[13] = system: Bfl-1; test: Co-IP with Bfl-1; type: binding; details: HEK293T
Method in brief: as §2

[14] = system: various cancer cell lines; test: Apoptosis induction, various cancer cell lines; type: cell-based
[15] = system: normal primary mammary epithelial cells; test: Apoptosis of normal primary mammary epithelial cells; type: cell-based; details: 24 h, Annexin V; r8 conjugate
Method in brief: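 Normal primary mammary epithelial cells were run alongside ZR-75-1 breast cancer cells. They were exposed to the r8-conjugated test peptide for 24 h in medium with 10% FBS. Apoptosis was read by Annexin V binding on flow cytometry.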

[16] = target: GST-Bcl-XL (UniProt Q07817-1 1-233); test: fluorescence polarisation
[17] = target: GST-Bcl-2 (UniProt P10415 1-239); test: circular dichroism
[18] = target: GST-Bcl-2/1-90 (UniProt P10415 1-90); test: fluorescence polarisation
Chain of GST-Bcl-2/1-90 (UniProt P10415 1-90) (P10415 1-90): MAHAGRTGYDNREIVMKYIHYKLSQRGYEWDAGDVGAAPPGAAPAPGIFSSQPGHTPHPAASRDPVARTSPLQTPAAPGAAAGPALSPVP

T1 sequence (P10415 whole entry): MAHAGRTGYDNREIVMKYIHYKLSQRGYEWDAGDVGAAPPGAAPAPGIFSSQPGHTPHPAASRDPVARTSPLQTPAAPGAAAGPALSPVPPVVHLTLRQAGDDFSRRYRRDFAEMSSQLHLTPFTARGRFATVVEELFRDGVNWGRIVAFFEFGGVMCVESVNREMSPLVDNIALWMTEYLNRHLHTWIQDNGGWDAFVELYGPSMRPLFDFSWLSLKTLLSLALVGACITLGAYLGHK
Chain of D-NuBCP-9 (unlabeled, in vitro assays) (P22736 whole entry, looked up): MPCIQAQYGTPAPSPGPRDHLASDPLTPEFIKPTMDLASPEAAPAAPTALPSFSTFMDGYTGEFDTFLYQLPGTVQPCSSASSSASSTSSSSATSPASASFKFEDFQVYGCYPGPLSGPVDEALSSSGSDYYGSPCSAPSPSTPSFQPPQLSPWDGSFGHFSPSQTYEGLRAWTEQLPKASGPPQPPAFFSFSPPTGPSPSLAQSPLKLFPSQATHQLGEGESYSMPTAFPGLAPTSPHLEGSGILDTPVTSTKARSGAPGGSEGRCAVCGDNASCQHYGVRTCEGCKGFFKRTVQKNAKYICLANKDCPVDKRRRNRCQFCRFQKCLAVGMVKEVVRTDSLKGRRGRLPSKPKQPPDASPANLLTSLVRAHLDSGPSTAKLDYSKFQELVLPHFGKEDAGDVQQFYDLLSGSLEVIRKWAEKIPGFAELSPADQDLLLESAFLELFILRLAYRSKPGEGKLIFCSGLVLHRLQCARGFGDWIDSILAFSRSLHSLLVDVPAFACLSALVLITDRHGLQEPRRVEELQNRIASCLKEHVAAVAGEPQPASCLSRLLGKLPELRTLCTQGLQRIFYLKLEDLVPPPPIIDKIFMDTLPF
Chain of FITC-D-NuBCP-9-r8 (P22736 whole entry, looked up): as above
Chain of GST-Bcl-2 (UniProt P10415 1-239) (P10415 whole entry): as the sequence (P10415 whole entry) above
Chain of GST-Bcl-XL (Homo sapiens, UniProt Q07817) (Q07817 whole entry): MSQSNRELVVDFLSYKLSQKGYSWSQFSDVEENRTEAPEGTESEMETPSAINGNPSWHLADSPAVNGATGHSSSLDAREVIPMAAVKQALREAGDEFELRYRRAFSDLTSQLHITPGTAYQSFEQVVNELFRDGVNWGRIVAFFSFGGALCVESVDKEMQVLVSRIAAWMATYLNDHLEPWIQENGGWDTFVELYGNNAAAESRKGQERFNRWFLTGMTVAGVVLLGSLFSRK
Chain of GST-Bcl-XL (UniProt Q07817-1 1-233) (Q07817 whole entry): as above
Chain of GST-Bcl-2/1-90 (UniProt P10415) (P10415 1-90): as the sequence (P10415 1-90) above

CN(C)CC[C@H](CSc1ccccc1)Nc1ccc(S(=O)(=O)NC(=O)c2ccc(N3CCN(Cc4ccccc4-c4ccc(Cl)cc4)CC3)cc2)cc1[N+](=O)[O-] [ABT-737]
competition with FITC-NuBCP-9 binding to GST-Bcl-2 [1]: failure of either a BH3 peptide (Bak BH3) or a potent small molecule inhibitor (ABT-737) that targets the Bcl-2 BH3- binding site to reduce FITC-NuBCP-9 binding to GST-Bcl-2

CN[C@@H]1C[C@H]2O[C@@](C)([C@@H]1OC)n1c3ccccc3c3c4c(c5c6ccccc6n2c5c31)C(=O)NC4 [STS, staurosporine]
effect of stable Bcl-2 expression on killing [2]: prevented the killing | effect of Bcl-2 overexpression on apoptosis [3]: attenuated by Bcl-2 overexpression in Jurkat cells | effect of Bcl-2 knockout on death effect [4]: enhanced in Bcl-2^−/−MEFs

D-NuBCP-9 (unlabeled, in vitro assays) (from UniProt P22736 489-497) (peptide)
Kd [5]: 2 µM | stoichiometry N [5]: 1

FITC-D-NuBCP-9-r8 (from UniProt P22736 489-497) (peptide)
Kd [6]: 2.5 µM

FITC-NuBCP-9/AA: FITC-labeled NuBCP-9/AA ({FITC}-ASRSLHSLA; also: r8 (D-Arg octamer) attached, end not given here)
FP change with GST-Bcl-2 [7]: little affected

FITC-NuBCP-9: FITC-labeled NuBCP-9 (r8) ({FITC}-FSRSLHSLL; also: r8 (D-Arg octamer) attached, end not given here)
FP change with GST [8]: neither GST-Bcl-XL nor GST, induced a concentration-dependent FP | FP change with GST-Bcl-XL [9]: neither GST-Bcl-XL nor GST, induced a concentration-dependent FP | FP change with GST-Bcl-2 [7]: induced a concentration-dependent FP of FITC-NuBCP-9 and FITC-D-NuBCP-9

GFP-Nur77/478-504: residues 478–504 of Nur77 fused with green fluorescence protein (GFGDWIDSILAFSRSLHSLLVDVPAFA; also: fused with GFP, end not given here)
Bax activation, Bcl-2^−/−MEFs [10]: Expression of Bcl-2 in Bcl-2^−/−MEFs restores Bax activation by NuBCP | co-localization with RFP-Mito [11]: co-localized extensively with RFP-Mito | binding to Bcl-B [12]: bound to anti-apoptotic Bcl-2 family members, Bcl-B and Bfl-1 | binding to Bfl-1 [13]: bound to anti-apoptotic Bcl-2 family members, Bcl-B and Bfl-1

NuBCP-20: 20 amino acid peptide (aa 480 to 499) of Nur77 (GDWIDSILAFSRSLHSLLVD; UniProt P22736 480-499, looked up, fragment)
apoptotic effect ([14]; r8 conjugate): potent apoptotic effect in various cancer cell lines | apoptotic potency relative to Bid BH3 peptide ([14]; various cancer cell lines): more potent than a BH3 peptide derived from the pro-apoptotic Bcl-2 family member Bid | apoptosis induction [15]: Neither NuBCP-20 nor NuBCP-9 induced the apoptosis of normal primary mammary epithelial cells

VHLTLRQAGDDFSRR (also: F5M-labelled Cys, position not given here) [F5M-Bcl-2 BH3 peptide]
Kd [16]: 0.145 µM

FSRSLHSLL (peptide, UniProt P22736 489-497, looked up) [NuBCP-9 (unlabeled, in vitro assays)]
stoichiometry N [17]: 1

{FITC}-FSRSLHSLL[dR][dR][dR][dR][dR][dR][dR][dR] (peptide, UniProt P22736 489-497, looked up) [FITC-NuBCP-9-r8]
Kd [18]: 1.7 µM
